According to ChEMBL document CHEMBL1123146, “Design, synthesis, and evaluation of omega-iodovinyl- and omega-iodoalkyl-substituted methyl-branched long-chain fatty acids” (J Med Chem, 1985):

Assays:
[1] = tested on: Rattus norvegicus; assay: Distribution of radioactivity was measured in thyroid tissue of unfasted Fischer 344 rats administered intravenously after 60 minutes (radiolabeled with [125I]-; type: ADME, organism-based, Thyroid gland; conditions: in vivo, iv, 1 h
Outline: (§1)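 Female Fischer 344 rats (10-12 weeks, 170-200 g), fed ad libitum before and during the experiment, five per time point. The radioiodinated fatty acid was dissolved in 0.5 mL absolute ethanol, added dropwise to stirred 6% BSA at ~40 °C (final ethanol 10%), filtered at 0.22 µm, and injected in 0.5 mL into a lateral tail vein under ether anesthesia.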

[2] = tested on: Rattus norvegicus; assay: Distribution of radioactivity was measured in blood tissue of unfasted Fischer 344 rats administered intravenously after 60 minutes (radiolabeled with [125I]-; type: ADME, organism-based; conditions: in vivo, iv, 1 h
Outline: (§2)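 Female Fischer 344 rats, 10–12 weeks old (170–200 g), with food and water ad libitum, five per time point. The radioiodinated fatty acid was dissolved in ethanol, added to 6% BSA at ~40 °C (final 10% ethanol), filtered, and injected into a lateral tail vein (0.5 mL) under ether anesthesia. Blood was taken by cardiac puncture; organs were rinsed, blotted, weighed and gamma-counted against injectate standards. Output is % injected dose/g.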

[3] = tested on: Rattus norvegicus; assay: Distribution of radioactivity was measured in lung tissue of unfasted Fischer 344 rats administered intravenously after 30 minutes (radiolabeled with [125I]-; type: ADME, organism-based; conditions: in vivo, iv, 0.5 h; outline: as §2
[4] = tested on: Rattus norvegicus; assay: Mean heart/blood tissue of unfasted Fischer 344 rats administered intravenous after 15 minutes (radiolabeled with [125I]-; type: ADME, organism-based; conditions: in vivo, 0.25 h; outline: as §1
[5] = tested on: Rattus norvegicus; assay: Distribution of radioactivity was measured in lung tissue of unfasted Fischer 344 rats administered intravenously after 15 minutes (radiolabeled with [125I]-; type: ADME, organism-based; conditions: in vivo, iv, 0.25 h; outline: as §2
[6] = tested on: Rattus norvegicus; assay: Distribution of radioactivity was measured in heart tissue of unfasted Fischer 344 rats administered intravenously after 30 minutes (radiolabeled with [125I]-; type: ADME, organism-based; conditions: in vivo, iv, 0.5 h; outline: as §2
[7] = tested on: Rattus norvegicus; assay: Distribution of radioactivity was measured in thyroid tissue of unfasted Fischer 344 rats administered intravenously after 5 minutes (radiolabeled with [125I]-; type: ADME, organism-based, Thyroid gland; conditions: in vivo, iv; outline: as §2
[8] = tested on: Rattus norvegicus; assay: Distribution of radioactivity was measured in liver tissue of unfasted Fischer 344 rats administered intravenously after 5 minutes (radiolabeled with [125I]-; type: ADME, organism-based; conditions: in vivo, iv; outline: as §2
[9] = tested on: Rattus norvegicus; assay: Mean heart/blood tissue of unfasted Fischer 344 rats administered intravenous after 2 minutes (radiolabeled with [125I]-; type: ADME, organism-based; conditions: in vivo; outline: as §1
[10] = tested on: Rattus norvegicus; assay: Mean heart/blood tissue of unfasted Fischer 344 rats administered intravenous after 30 minutes (radiolabeled with [125I]-; type: ADME, organism-based; conditions: in vivo, 0.5 h; outline: as §1
[11] = tested on: Rattus norvegicus; assay: Distribution of radioactivity was measured in lung tissue of unfasted Fischer 344 rats administered intravenously after 60 minutes (radiolabeled with [125I]-; type: ADME, organism-based; conditions: in vivo, iv, 1 h; outline: as §2
[12] = tested on: Rattus norvegicus; assay: Distribution of radioactivity was measured in kidney tissue of unfasted Fischer 344 rats administered intravenously after 30 minutes (radiolabeled with [125I]-; type: ADME, organism-based; conditions: in vivo, iv, 0.5 h; outline: as §2
[13] = tested on: Rattus norvegicus; assay: Distribution of radioactivity was measured in thyroid tissue of unfasted Fischer 344 rats administered intravenously after 15 minutes (radiolabeled with [125I]-; type: ADME, organism-based, Thyroid gland; conditions: in vivo, iv, 0.25 h; outline: as §2
[14] = tested on: Rattus norvegicus; assay: Distribution of radioactivity was measured in blood tissue of unfasted Fischer 344 rats administered intravenously after 5 minutes (radiolabeled with [125I]-; type: ADME, organism-based; conditions: in vivo, iv; outline: as §2
[15] = tested on: Rattus norvegicus; assay: Distribution of radioactivity was measured in liver tissue of unfasted Fischer 344 rats administered intravenously after 60 minutes (radiolabeled with [125I]-; type: ADME, organism-based; conditions: in vivo, iv, 1 h; outline: as §2
[16] = tested on: Rattus norvegicus; assay: Distribution of radioactivity was measured in blood tissue of unfasted Fischer 344 rats administered intravenously after 30 minutes (radiolabeled with [125I]-; type: ADME, organism-based; conditions: in vivo, iv, 0.5 h; outline: as §2
[17] = tested on: Rattus norvegicus; assay: Distribution of radioactivity was measured in kidney tissue of unfasted Fischer 344 rats administered intravenously after 5 minutes (radiolabeled with [125I]-; type: ADME, organism-based; conditions: in vivo, iv; outline: as §2
[18] = tested on: Rattus norvegicus; assay: Distribution of radioactivity was measured in lung tissue of unfasted Fischer 344 rats administered intravenously after 5 minutes (radiolabeled with [125I]-; type: ADME, organism-based; conditions: in vivo, iv; outline: as §2
[19] = tested on: Rattus norvegicus; assay: Distribution of radioactivity was measured in lung tissue of unfasted Fischer 344 rats administered intravenously after 2 minutes (radiolabeled with [125I]-; type: ADME, organism-based; conditions: in vivo, iv; outline: as §2
[20] = tested on: Rattus norvegicus; assay: Distribution of radioactivity was measured in heart tissue of unfasted Fischer 344 rats administered intravenously after 2 minutes (radiolabeled with [125I]-; type: ADME, organism-based; conditions: in vivo, iv; outline: as §2
[21] = tested on: Rattus norvegicus; assay: Distribution of radioactivity was measured in liver tissue of unfasted Fischer 344 rats administered intravenously after 30 minutes (radiolabeled with [125I]-; type: ADME, organism-based; conditions: in vivo, iv, 0.5 h; outline: as §2
[22] = tested on: Rattus norvegicus; assay: Distribution of radioactivity was measured in kidney tissue of unfasted Fischer 344 rats administered intravenously after 15 minutes (radiolabeled with [125I]-; type: ADME, organism-based; conditions: in vivo, iv, 0.25 h; outline: as §2
[23] = tested on: Rattus norvegicus; assay: Distribution of radioactivity was measured in liver tissue of unfasted Fischer 344 rats administered intravenously after 15 minutes (radiolabeled with [125I]-; type: ADME, organism-based; conditions: in vivo, iv, 0.25 h; outline: as §2
[24] = tested on: Rattus norvegicus; assay: Distribution of radioactivity was measured in blood tissue of unfasted Fischer 344 rats administered intravenously after 2 minutes (radiolabeled with [125I]-; type: ADME, organism-based; conditions: in vivo, iv; outline: as §2
[25] = tested on: Rattus norvegicus; assay: Distribution of radioactivity was measured in blood tissue of unfasted Fischer 344 rats administered intravenously after 15 minutes (radiolabeled with [125I]-; type: ADME, organism-based; conditions: in vivo, iv, 0.25 h; outline: as §2
[26] = tested on: Rattus norvegicus; assay: Distribution of radioactivity was measured in kidney tissue of unfasted Fischer 344 rats administered intravenously after 60 minutes (radiolabeled with [125I]-; type: ADME, organism-based; conditions: in vivo, iv, 1 h; outline: as §2
[27] = tested on: Rattus norvegicus; assay: Distribution of radioactivity was measured in kidney tissue of unfasted Fischer 344 rats administered intravenously after 2 minutes (radiolabeled with [125I]-; type: ADME, organism-based; conditions: in vivo, iv; outline: as §2
[28] = tested on: Rattus norvegicus; assay: Distribution of radioactivity was measured in heart tissue of unfasted Fischer 344 rats administered intravenously after 60 minutes (radiolabeled with [125I]-; type: ADME, organism-based; conditions: in vivo, iv, 1 h; outline: as §2
[29] = tested on: Rattus norvegicus; assay: Mean heart/blood tissue of unfasted Fischer 344 rats administered intravenous after 5 minutes (radiolabeled with [125I]-; type: ADME, organism-based; conditions: in vivo; outline: as §1
[30] = tested on: Rattus norvegicus; assay: Distribution of radioactivity was measured in heart tissue of unfasted Fischer 344 rats administered intravenously after 5 minutes (radiolabeled with [125I]-; type: ADME, organism-based; conditions: in vivo, iv; outline: as §2
[31] = organism: Rattus norvegicus; assay: Specific activity was determined with radioiodinated iodine-123; type: functional
[32] = tested on: Rattus norvegicus; assay: Distribution of radioactivity was measured in liver tissue of unfasted Fischer 344 rats administered intravenously after 2 minutes (radiolabeled with [125I]-; type: ADME, organism-based; conditions: in vivo, iv; outline: as §2
[33] = tested on: Rattus norvegicus; assay: Mean heart/blood tissue of unfasted Fischer 344 rats administered intravenous after 60 minutes (radiolabeled with [125I]-; type: ADME, organism-based; conditions: other tissue, 1 h; outline: as §1
[34] = tested on: Rattus norvegicus; assay: Distribution of radioactivity was measured in thyroid tissue of unfasted Fischer 344 rats administered intravenously after 2 minutes (radiolabeled with [125I]-; type: ADME, organism-based, Thyroid gland; conditions: in vivo, iv; outline: as §2
[35] = organism: Rattus norvegicus; assay: Specific activity was determined with radioiodinated iodine-125; type: functional
[36] = tested on: Rattus norvegicus; assay: Distribution of radioactivity was measured in thyroid tissue of unfasted Fischer 344 rats administered intravenously after 30 minutes (radiolabeled with [125I]-; type: ADME, organism-based, Thyroid gland; conditions: in vivo, iv, 0.5 h; outline: as §2
[37] = tested on: Rattus norvegicus; assay: Distribution of radioactivity was measured in heart tissue of unfasted Fischer 344 rats administered intravenously after 15 minutes (radiolabeled with [125I]-; type: ADME, organism-based; conditions: in vivo, iv, 0.25 h; outline: as §2

Distribution [1]: 43.5%
Distribution [2]: 0.31%
Distribution [3]: 1%
Distribution [4]: 8.6%
Distribution [5]: 0.92%
Distribution [6]: 3.79%
Distribution [7]: 8.73%
Distribution [8]: 6.45%
Distribution [9]: 9.9%
Distribution [10]: 7.4%
Distribution [11]: 0.86%
Distribution [12]: 0.76%
Distribution [13]: 15.7%
Distribution [14]: 0.3%
Distribution [15]: 3.79%
Distribution [16]: 0.51%
Distribution [17]: 0.82%
Distribution [18]: 0.97%
Distribution [19]: 1.16%
Distribution [20]: 4.44%
Distribution [21]: 5.72%
Distribution [22]: 0.73%
Distribution [23]: 5.88%
Distribution [24]: 0.45%
Distribution [25]: 0.35%
Distribution [26]: 0.67%
Distribution [27]: 0.85%
Distribution [28]: 3.4%
Distribution [29]: 12.4%
Distribution [30]: 3.72%
Distribution [32]: 6.91%
Distribution [33]: 10.9%
Distribution [34]: 7.91%
Distribution [36]: 21.9%
Distribution [37]: 3%
SMILES: O=C(O)CCCCCCCCCCCCCCCC/C=C/I
Specific activity [31]: 2.21 Ci mM-1
Specific activity [35]: 1.77 Ci mM-1
